Data published in ChEMBL document CHEMBL1132547, “Molecular recognition of modified adenine nucleotides by the P2Y(1)-receptor. 1. A synthetic, biochemical, and NMR approach” (J Med Chem, 1999).

Experiments:
P2Y purinoceptor 1 = P2Y purinoceptor 1 (Meleagris gallopavo, UniProt P49652); test: Compounds was tested for its ability to stimulate phospholipase C activity at the P2Y purinoceptor 1 in turkey erythrocyte membranes.; type: cell membranes
Method in brief: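 Turkey erythrocytes labeled 18–24 h at 37 °C with 2-[3H]myo-inositol in inositol-free DMEM; membranes from hypotonic lysis; PLC assay at pH 7.0 with […] and varying nucleotide concentrations, 5 min at 30 °C; total [3H]inositol phosphates by ion-exchange chromatography; EC50 from four-parameter logistic fit, ≥3 experiments on different membrane preparations, duplicate assays.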

Rattus norvegicus [1] = organism: Rattus norvegicus; test: Amplitude of the [Ca++]i Transient evoked by 10 uM ATP, AMP and the compound in NG108-15 Neuroblastoma x Glioma Hybrid cells; type: functional
Method in brief: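 NG108-15 cells (passage 24–40) grown on glass coverslips 3–7 days (20–80% confluency), loaded 30 min at 37 °C with 2 μM fura-2/AM in HEPES-buffered saline pH 7.4, superfused at 37 °C; 30-s agonist application at 10 μM; single-cell imaging, alternate 340/380 nm excitation, emission >510 nm; amplitude as Δ F340/F380 ratio, mean ± SEM over n single cells.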

Rattus norvegicus [2] = organism: Rattus norvegicus; test: Amplitude of the [Ca++]i Transient evoked by 10 uM ATP, AMP and the compound in rat Astrocytes, expressed as (F340 nm/F380 nm); type: functional
Method in brief: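 Primary astrocyte-enriched cultures from newborn Wistar rat whole brain, used on days 6–11 in culture; fura-2/AM (2 μM, 30 min, 37 °C, HEPES-buffered saline pH 7.4) loading; superfusion at 37 °C, 30-s stimulation at 10 μM; single-cell 340/380 nm ratio imaging; maximal Δ F340/F380, mean ± SEM, n = single cells.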

P2Y purinoceptor 1, sequence (P49652 whole entry): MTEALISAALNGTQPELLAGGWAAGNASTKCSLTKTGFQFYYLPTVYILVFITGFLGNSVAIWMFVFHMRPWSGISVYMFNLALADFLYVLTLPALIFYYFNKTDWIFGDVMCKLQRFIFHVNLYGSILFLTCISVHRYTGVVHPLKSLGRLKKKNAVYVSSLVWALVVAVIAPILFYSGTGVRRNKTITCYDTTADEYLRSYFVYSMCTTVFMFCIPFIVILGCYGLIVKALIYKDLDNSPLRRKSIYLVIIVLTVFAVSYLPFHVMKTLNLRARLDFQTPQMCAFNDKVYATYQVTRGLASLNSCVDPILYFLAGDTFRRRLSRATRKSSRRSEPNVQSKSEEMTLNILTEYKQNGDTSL

Compound	EC50 (P2Y purinoceptor 1) [nM]	Activity (Rattus norvegicus [1])	Activity (Rattus norvegicus [2])
CCCCSc1nc2c(N)ncnc2n1[C@@H]1O[C@H](COP(=O)(O)OP(=O)(O)OP(=O)(O)O)[C@@H](O)[C@H]1O	10000		
CCCCNc1nc2c(N)ncnc2n1[C@@H]1O[C@H](COP(=O)(O)OP(=O)(O)OP(=O)(O)O)[C@@H](O)[C@H]1O	51000		
CCCCNc1nc(N)c2ncn([C@@H]3O[C@H](COP(=O)([O-])OP(=O)([O-])OP(=O)([O-])[O-])[C@@H](O)[C@H]3O)c2n1.[Na+].[Na+].[Na+].[Na+]	39	0.05	0.89
CCCCOc1nc2c(N)ncnc2n1[C@@H]1O[C@H](COP(=O)(O)OP(=O)(O)OP(=O)(O)O)[C@@H](O)[C@H]1O	5710		
CCCCSc1nc(N)c2ncn(C3O[C@H](COP(=O)([O-])[O-])[C@@H](O)[C@H]3O)c2n1.[Na+].[Na+] (stereo partly drawn)			0.28
CCCCSc1nc(N)c2ncn([C@@H]3O[C@H](COP(=O)([O-])OP(=O)([O-])OP(=O)([O-])[O-])[C@@H](O)[C@H]3O)c2n1.[Na+].[Na+].[Na+].[Na+]	18	0.23	0.9
CCCCOc1nc(N)c2ncn([C@@H]3O[C@H](COP(=O)([O-])OP(=O)([O-])OP(=O)([O-])[O-])[C@@H](O)[C@H]3O)c2n1.[Na+].[Na+].[Na+].[Na+]	88	0.06	0.63
